Assay: Toxicity liver stage against HepG2, at 10uM
Format: cell-based
Design: test concentration 10 uM, cell line HepG2-A16-CD81EGFP
Settings: human, HepG2-A16-CD81EGFP cells; read-out: INHIBITION
Method in brief: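 Uninfected HepG2-A16-CD81EGFP cells, 3 × 10^3 per well, 1536-well, plated on prespotted compound at 10 μM final, parasite-free screening media added to match infected plates; puromycin 10 μM positive, DMSO 0.5% negative; run in parallel with 48 h PbLuc assay at 37 °C, 5% CO2; viability by CellTiter-Glo luminescence, normalized to controls.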

Compound	cytotoxicity at 10 µM
Cc1cn(CC(=O)NC2CCN(S(C)(=O)=O)CC2)c2ccccc12	1.44%
NS(=O)(=O)CCNC(=O)c1nnn(-c2ccccc2)c1C1CC1	-12.2%
Cc1ncsc1C(=O)N1CCN(Cc2ccccc2)CC1C (stereo not given)	-161%
CCN(C)S(=O)(=O)N1CCC(C(O)c2ccc(F)cc2)CC1 (stereo not given)	-22%
CN(CCc1ccccn1)C1CCCN(Cc2noc(C3CC3)n2)C1 (stereo not given)	11.6%
CCCc1nc(C)cc(N2CCC3(CCC(=O)N(CC(N)=O)C3)CC2)n1	-8.38%
Cc1cnccc1N1CCCN(C(=O)CCCn2ccnc2C)CC1	-5.39%
CC(C)c1ncncc1C(=O)NCCN1CCOCC1	-0.103%
CC(=O)N1CC[C@H]2[C@H](C[C@@H](Cn3cncn3)N2c2nccs2)C1	-140%
CN(C)Cc1ccnc(C2CN(Cc3nccs3)CCO2)n1 (stereo not given)	-2.61%
Cc1ncccc1O[C@H]1CCN(C(=O)c2cccs2)CC[C@@H]1O	0.719%
COc1cc(-c2cccc3c2OC(CN)C3)cc(OC)c1OC (stereo not given)	-42.6%
NC(=O)N1CCC2(CCN(C(=O)c3cccnc3)CC2)C1	-83%
O=C1NCCO[C@H]2CN(C(=O)CCc3ccc(Cl)cc3)CC[C@@H]12	11.1%
O=S(=O)(NCC1CCOC1)N1CCc2ccccc2C1 (stereo not given)	-4.06%
Cc1cc2c(c(-c3cncc(C(=O)N4CCCC4)n3)c1)OC(CN)C2 (stereo not given)	-45.7%
CNc1ncc(CN(C)c2nccc(CCC(F)(F)F)n2)cn1	-16.3%
Cc1ccc(S(=O)(=O)N2CCC(c3n[nH]cc3C)C2)cc1 (stereo not given)	-14.3%
Cc1nc(CN(C)C(=O)c2ccc(Cn3cnnn3)cc2)cs1	-15.4%
CC1(C)CNC(=O)CN(C(=O)COc2ccccc2)C1	1.4%
COCc1cccc(CNC(=O)CNc2ccccc2C(C)=O)c1	0.529%
O=c1[nH]c(COc2ccccc2Cl)nc2c1CCNC2	1.97%

Compound	cytotoxicity at 10 µM
Cc1noc(C)c1CN1CC[C@H]2[C@@H]1CCC(=O)N2CC1CCOCC1	-1.38%
CN1CCCNC(=O)C12CCN(C(=O)c1ccc3[nH]cnc3c1)CC2	-1.16%
COCC(=O)Nc1ccc2c(c1)C1(CCOCC1)CN2CCF	-99.6%
Cc1cc(CC(C)NC(=O)Cc2cc(F)ccc2C)[nH]n1 (stereo not given)	-42.9%
COC(=O)COc1cc(NCc2c(C)noc2C)c(Cl)cc1C	3.2%
Cc1nc(C)n(CC2CN(CC(=O)Nc3nccs3)CCO2)n1 (stereo not given)	-13.8%
Cc1cc(C(=O)Nc2ccc3oc(=O)n(CCN(C)C)c3c2)c(C)o1	-2.22%
CC(C)(C)c1nc(CN2CCCN(Cc3cccs3)CC2)no1	6%
Cc1cnn(CC2CCCN2c2nn3cc(C)nc3s2)c1 (stereo not given)	-2.84%
CC(C)C(=O)N1CCN(c2ncnc3cc4c(cc23)OCCO4)CC1	2.41%
Cc1nc(C)c(C(=O)N2CCN(CCOc3ccccc3C)CC2)o1	1.72%
Cc1ccnc(NC(=O)c2ccc(Br)o2)c1	-10.5%
CC(=O)Nc1cccc(C(C)NCC2CCS(=O)(=O)CC2)c1 (stereo not given)	0.224%
Cc1noc(C)c1-c1cc(CCC2CN(CCC(N)=O)CCO2)ncn1 (stereo not given)	6.11%
CC(C)(C)c1nc(CC(=O)N2CCCC(n3cncn3)C2)cs1 (stereo not given)	-11.2%
CCC1CCCCN1Cc1nc2c(cnn2C)c(=O)[nH]1 (stereo not given)	-3.18%
O=C(Nc1ccc2c(c1)OCO2)N1CCN(CCc2ccccc2)CC1	-9.28%
Cc1nn(C)c(C)c1-c1ccc(=O)n(C(C)C(=O)NC2CCCCC2)n1 (stereo not given)	1.94%
COc1ccc(Cl)cc1C(=O)NCCNc1cnccn1	-8.35%
CCOCCCNC(=O)CN(c1ccc(C)c(C)c1)S(C)(=O)=O	7.74%
Cc1cnccc1CN(C)C(=O)c1cccc(CCC(C)(C)O)c1	-3.55%
CC(C)C(=O)N1CCCC2(CCCN2CC2CCCC2)C1 (stereo not given)	5.25%

Compound	cytotoxicity at 10 µM
CCc1noc(CN2CCN(C(=O)N(C)C)CC2)n1	-4.97%
CCn1cc(Cn2cc(Cl)c(N)n2)c(C)n1	-6.56%
O=S1(=O)C[C@@H]2[C@H](C1)N(Cc1cc(F)cc(Cl)c1)CCN2CCO	-4.71%
Cc1cnc(CN2CCCCC2c2nc(-c3ccccc3)no2)cn1 (stereo not given)	-42%
O=C(C1=CC2(CCN(CCO)CC2)c2ccccc21)N1CCCC1	-1.16%
CC(C)COc1cncc(N2CCCN(CC(F)(F)F)CC2)n1	4.29%
O=C1CC(c2cccs2)Cc2[nH]c(=O)c(C(=O)NC3CCCC3)cc21 (stereo not given)	80.5%
O=C(CCOc1ccccc1F)N1CCOCC1	-4.4%
Cc1n[nH]c(C)c1C(N)C(=O)NCCc1csc(C(C)C)n1 (stereo not given)	-8.64%
CC(=O)c1ccc(S(=O)(=O)N2CCOC(Cn3ccnc3)C2)cc1 (stereo not given)	6.58%
COc1c(C)cnc(CN(C)C(=O)Nc2ccc3c(c2)CCO3)c1C	-0.921%
CCCC1(NC(=O)C(c2ccc(F)cc2)N(C)C)CC1 (stereo not given)	-37.1%
O=C(NC1CC(=O)N(C2CC2)C1)c1ccc(Cl)s1 (stereo not given)	9.05%
Cc1ccc(N2CCCc3sc(C(=O)NCCC#N)nc32)nn1	11.6%
CN1C[C@@H](C(=O)NC(C)(C)C)[C@@]2(CCc3ccccc3C(=O)N2)C1	-3.79%
CS(=O)(=O)c1ncc(CN2CCCC(C(N)=O)C2)n1CC1CCCCC1 (stereo not given)	-2.35%
O=C(C1CCOCC1)N1C[C@@H]2C[C@@H](c3nc(C4CC4)cs3)O[C@@H]2C1	-10.1%
CCN(CC1CN(Cc2ncc[nH]2)CCO1)c1cccnn1 (stereo not given)	1.31%
CCN(Cc1ccc(C#N)cc1F)C(=O)C(C)(C)C	5.73%
CS(=O)(=O)CCC(=O)N1C[C@H]2CC[C@@H](C1)N(Cc1ccccn1)C2=O	7.23%
CN1CCN(C(=O)c2cccn2C)c2ccccc2C1	7.28%
Cc1ccc2[nH]c(C(=O)N3CCCC3Cn3cccn3)cc2c1 (stereo not given)	-12%

Compound	cytotoxicity at 10 µM
Cc1cccnc1N1CCN(Cc2cc(O)c3cccc(F)c3n2)CC1	2.2%
Cc1noc(C)c1CN1CCCC1c1nc(-c2ccccc2)no1 (stereo not given)	-39.2%
O=C(Cc1csc(-c2ccccc2F)n1)NCc1ccc(C(=O)O)cc1	-3.85%
COC(=O)CN(C(=O)c1ccoc1)c1cccc(F)c1	5.42%
COCCC1COC2(CCN(C(=O)Cc3ccccc3)CC2)C1 (stereo not given)	-69.2%
COc1ccnc(CN2CCC=C(C(C)NC(C)=O)C2)c1OC (stereo not given)	-8.81%
CC(=O)Nc1nc(C(=O)N2CCCC(n3nc(C)nc3C)C2)cs1 (stereo not given)	-2.06%
Cc1ccc(OCC2CCCN(CC3CCOCC3)C2)cc1 (stereo not given)	16.1%
CCc1ccc2c(c1)C(CCNC(=O)Cc1cccc(F)c1)C(=O)N2 (stereo not given)	-49.1%
Cc1cc(F)cc2c(N3CCS(=O)(=O)CC3)c(C#N)cnc12	-16.7%
Cc1cc(CNC(=O)c2cc(COc3cncc(Cl)c3)on2)n[nH]1	16.1%
CC(C)OCCCNC(=O)CS(=O)(=O)Cc1ccc(Cl)c(Cl)c1	-9.7%
CCCS(=O)(=O)N1CCCC1c1cccc(N(C)C)c1 (stereo not given)	1.62%
O=C(CCc1ccc2c(c1)OCO2)N1CCCC(n2cccn2)C1 (stereo not given)	-15.8%
Cc1ccc(CNc2ccccc2-n2ccc(C)n2)nc1	5.7%
COc1cccc2c1OCC(C(=O)N1CCN(S(=O)(=O)N(C)C)CC1)C2 (stereo not given)	3.47%
CC(Nc1cccc2c1OCCO2)C(=O)Nc1ccc(Cl)cc1 (stereo not given)	2.84%
COCc1noc(-c2ccc(N3CCCC3c3nccs3)nc2)n1 (stereo not given)	7.12%
Cc1cc(N[C@H]2CCCC[C@@H]2O)n2nccc2n1	-1.42%
CS(=O)(=O)N1CCC(C(=O)N2CCN(Cc3cccc(Cl)c3)CC2)CC1	8.99%
Fc1ccc(N2CCCN(c3ccc(Cn4ccnc4)cn3)CC2)cc1	26.2%
Cc1ccc(C(=O)N2CCOCC3(CCN(C4CCOCC4)C3)C2)o1 (stereo not given)	-0.152%

Compound	cytotoxicity at 10 µM
Cc1nccc(CN2CC[C@H](Oc3cccc(F)c3)[C@@](C)(O)C2)n1	2.84%
CCCn1nc(C)c2c1NC(=O)CC2c1ccc(CN2CCCC2)s1 (stereo not given)	0.355%
N#Cc1ccc(N2CCC3(CC2)CC(OCc2cccnc2)CO3)cc1 (stereo not given)	38.8%
O=C(Cn1c(=O)oc2ccccc21)NCC1(O)CCc2ccccc21 (stereo not given)	-17.2%
CCN(Cc1c(C)nn(CC)c1C)S(=O)(=O)c1cnn(C)c1	4.98%
CNc1cncc(C2CCCN2C(=O)Cn2c(=O)oc3ccccc32)n1 (stereo not given)	-6.14%
COCCn1c2c(ccc1=O)CCN(C(=O)C1CC=CC1)CC2	4.77%
CCc1nc2n(n1)CC(NCCc1cccs1)CC2 (stereo not given)	-13%
O=c1cc(N2CCCCC2)cnn1CC(O)C(F)(F)F (stereo not given)	12.3%
CCC1CN(C(=O)c2cccc(O)c2)CCC(=O)N1Cc1ccccc1 (stereo not given)	6.78%
O=C(CCCn1cncn1)N1CCC2(CCCN(CC3CC3)C2=O)C1 (stereo not given)	-0.611%
COCC(=O)N1CC[C@@H](OCC2CC2)[C@@H]1Cc1cccnc1	-4.92%
CCN(CC)C(=O)CNC(=O)N1CCC(c2ccccc2)C1 (stereo not given)	2.03%
CN(Cc1ccc(F)cc1)CC1(O)CCN(C(=O)c2ccsc2)C1 (stereo not given)	-28.2%
CCc1cnc(CN(C)C2CCN(Cc3nnc(C4CC4)n3C)C2)o1 (stereo not given)	-5.09%
CC(C)c1cc(NC(=O)CNC2CCc3ncnn3C2)on1 (stereo not given)	4.44%
CC(C)c1nc(C2CCCN(c3ncccn3)C2)no1 (stereo not given)	12.4%
Cc1nn(C)c(C)c1NC(=O)CCn1ncc2c(C)cccc21	-10.8%
CC(=O)N[C@@H]1CN(C(=O)CC2CCOCC2)C[C@H]1O	-3.3%
CCCc1cnc(C)nc1N1CCC(F)(F)CC1	7.46%
CC(C)c1noc(CCC(=O)N2CCN(C)CC2c2ccccc2)n1 (stereo not given)	-5.3%
CCc1n[nH]c(C2CN(Cc3nnc(C4CC4)n3C)CCO2)n1 (stereo not given)	5.25%

From ChEMBL document CHEMBL4513216, “Probing the Open Global Health Chemical Diversity Library for Multistage-Active Starting Points for Next-Generation Antimalarials” (ACS Infect Dis, 2020)
